# Source: PubChem BioAssay
# Calls of active or inactive are those of the source.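 The calls were made as follows, unless noted: active = compounds giving at least 50% inhibition in the cell-based MKP-3 phosphatase rescue imaging test; inactive = the rest.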
# Legend:
# [1] = inhibitors of TNFa-induced NFkB p65 translocation, primary screen, imaging, HUVEC, MLSMR starter and 10KST1 sets (AID 438;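 active = inhibition above 20% together with a positive visual image hit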;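 also: compound added about 3h40 before a 20 min TNFalpha stimulation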;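 as to inhibition: signal is the nuclear over cytoplasmic p65 intensity ratio per well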); details: HUVEC TNFa-induced p65 nuclear translocation; cell count: measured here: nuclei count (cytotoxicity indicator), at 2.08 µM; inhibition: at 2 µM, stronger effect = higher value, 0% TNFa-plus-vehicle, 100% no-TNFa wells
# [2] = inhibitors of E-selectin induction by TNFa, primary screen, imaging, HUVEC, immunofluorescence, MLSMR starter and 10KST1 sets (AID 487;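 active = visually confirmed hit in the image check and inhibition above 20%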;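 as to inhibition: signal is fraction of cell area covered by stained E-selectin grains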;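 as to nuclei count: 100% = median nuclei count of all wells on the same plate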); details: HUVEC TNFalpha-induced E-selectin immunofluorescence imaging, at 2 µM; inhibition: stronger effect = higher value; nuclei count: measured here: cell number, toxicity
# [3] = DUSP6 inhibitors restoring Erk phosphorylation by chemical complementation, primary imaging in DUSP6-transfected HeLa (AID 609); details: HeLa MKP-3 transfected, phospho-Erk imaging KS statistic, at 10 µM, cells stimulated with TPA for 15 min;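 as to inhibition: phospho-Erk level distribution per well compared with pooled transfected vehicle control wells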
# [4] = biological target: Dual specificity protein phosphatase 6 (Homo sapiens) (UniProt Q16828); test: as above; details: HeLa MKP-3 transfected, phospho-Erk imaging KS statistic; at 10 µM; stronger effect = higher value; cells stimulated with TPA for 15 min
# [5] = biological target: Voltage-gated potassium channel subunit beta-2 (Rattus norvegicus) (UniProt P62483); test: KvBeta enzyme negative modulators, primary screen, biochemical, NADPH fluorescence (AID 622;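 active = fluorescence slope higher than the sample average by over 3 SD, cut at about -0.22 in these data, passing the limit was not always enough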;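 also: slope of raw intensity against log time taken from 70 to 1610 s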); details: recombinant KvBeta, 4-cyanobenzaldehyde reduction, at 10 µM, stronger effect = higher value
# [6] = biological target: Voltage-gated potassium channel subunit beta-2 (Rattus norvegicus) (UniProt P62483); test: KvBeta positive modulators, primary screen, biochemical, NADPH fluorescence (AID 623;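 active = NADPH fluorescence slope more negative than the mean of all samples by about 3 SD, 99.7% confidence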;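 also: fluorescence intensity change per second fitted from 20 to 320 s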); details: Recombinant KvBeta, NADPH fluorescence decrease slope, 10 min; at 10 µM; stronger effect = lower value
# [7] = biological target: Alpha-2C adrenergic receptor (Homo sapiens) (UniProt P18825); test: modulators of alpha2C/GIRK thallium flux, primary screen, cell-based, HEK293 alpha2C/GIRK1/2 (AID 624;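 active = fluorescence slope after compound addition differing from the mean of all screened samples at 99.7% confidence, in either direction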;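 also: slope of fluorescence ratio to pre-addition baseline per second over 15 to 24 s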); details: thallium flux BTC fluorescence, at 10 µM, actives lie on both sides
# [8] = inhibitors of larval lipid processing in zebrafish, primary screen, whole organism, PED6 fluorescence, gall bladder and intestine (AID 686;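 active = a full or partial loss of lipid-probe fluorescence in the fish gall bladder, intestine or both, judged by eye; inactive = no fluorescence loss, or compound toxic to the fish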;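 also: larvae 5 to 7 days old with five fish per well; signal comes from phospholipase A2 cleavage of quenched PED6 carried via bile; overnight exposure to compound and PED6 before scoring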); details: Zebrafish larvae PED6 lipid processing, fluorescence scoring; screened at 20 µM (by protocol)
# In short: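 system = live zebrafish larvae aged 5-7 days, whole organism | probe or stimulus = ingested quenched lipid PED6 at 100 nM | doses = 20 µM single dose | timing = overnight exposure | detection = fluorescence microscopy with visual scoring of gall bladder and intestine | read-out = visual per-well fluorescence inhibition score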
# [9] = inhibitors of Chlamydomonas gravitaxis, primary screen, whole organism, Chlamydomonas reinhardtii, WT vs cilia-less mutant, absorbance, 96-well (AID 463189;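 active = inhibition at or above 50% relative to wild type and mutant plate controls; inactive = inhibition below 50%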;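 also: 0% = wild type cc124 cells in DMSO and 100% = ciliumless bld1 mutant cells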); details: OD600 absorbance, 2 days, at 10 µM, stronger effect = higher value
# [10] = measured here: cell density z-score
# [11] = measured here: nuclear c-Myc green intensity z-score
# [12] = measured here: nuclear pErk red intensity z-score, stronger effect = higher value
# Chain of Voltage-gated potassium channel subunit beta-2 (Rattus norvegicus) (P62483 whole entry, looked up): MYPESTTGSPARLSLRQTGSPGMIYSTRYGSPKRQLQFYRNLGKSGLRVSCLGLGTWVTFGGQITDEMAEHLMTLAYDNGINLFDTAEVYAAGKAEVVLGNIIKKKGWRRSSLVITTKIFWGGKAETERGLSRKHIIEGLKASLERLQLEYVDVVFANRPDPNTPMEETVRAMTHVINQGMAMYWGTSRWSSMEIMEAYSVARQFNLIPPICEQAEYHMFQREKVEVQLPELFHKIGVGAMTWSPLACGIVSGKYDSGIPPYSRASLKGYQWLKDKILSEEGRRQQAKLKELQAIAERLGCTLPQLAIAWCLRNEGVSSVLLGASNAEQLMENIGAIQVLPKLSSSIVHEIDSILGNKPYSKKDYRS
# Chain of Alpha-2C adrenergic receptor (Homo sapiens) (P18825 whole entry, looked up): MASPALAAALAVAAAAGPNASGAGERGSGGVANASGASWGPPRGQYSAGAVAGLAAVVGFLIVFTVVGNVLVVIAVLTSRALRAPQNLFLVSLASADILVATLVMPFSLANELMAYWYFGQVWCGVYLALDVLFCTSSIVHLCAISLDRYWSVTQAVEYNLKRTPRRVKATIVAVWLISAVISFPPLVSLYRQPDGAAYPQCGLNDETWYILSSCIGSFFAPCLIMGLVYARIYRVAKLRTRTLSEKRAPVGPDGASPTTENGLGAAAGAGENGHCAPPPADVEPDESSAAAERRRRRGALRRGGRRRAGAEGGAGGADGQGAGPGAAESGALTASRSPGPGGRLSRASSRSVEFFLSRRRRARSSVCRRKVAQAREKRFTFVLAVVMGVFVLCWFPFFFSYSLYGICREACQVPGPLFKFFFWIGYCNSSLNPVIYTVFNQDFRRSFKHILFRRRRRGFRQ
# Chain of Dual specificity protein phosphatase 6 (Homo sapiens) (Q16828 whole entry, looked up): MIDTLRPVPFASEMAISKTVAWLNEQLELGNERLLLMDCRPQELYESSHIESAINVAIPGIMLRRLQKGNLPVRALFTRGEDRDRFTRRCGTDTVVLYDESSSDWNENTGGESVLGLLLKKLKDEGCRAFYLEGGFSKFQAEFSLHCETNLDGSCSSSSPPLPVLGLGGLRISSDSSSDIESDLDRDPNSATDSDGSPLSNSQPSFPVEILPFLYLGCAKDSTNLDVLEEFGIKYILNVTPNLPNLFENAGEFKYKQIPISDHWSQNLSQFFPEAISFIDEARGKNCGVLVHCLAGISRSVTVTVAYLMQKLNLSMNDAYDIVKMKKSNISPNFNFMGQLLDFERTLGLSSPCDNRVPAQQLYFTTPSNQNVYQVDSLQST
Structure (SMILES),cell count [1],inhibition [1],inhibition [2],nuclei count [2] [%],"z-score [3, 10]","z-score [3, 11]","z-score [3, 12]",inhibition [4],fluorescence slope [5],NADPH fluorescence slope [6],slope [7],outcome [8],inhibition [9]
CCN(CC)CCCn1c(C)cc2c(c1=O)C(c1cccc(Cl)c1)C(C#N)=C(N)O2 (stereo not given),448,13.8% (inactive),-49.3% (inactive),146,-0.339,0.269,1.37,2.46% (inactive),-0.388 (inactive),-4.3e-05 (inactive),0.00525 (inactive),inactive,-6.29% (inactive)
S=c1[nH]nc(-c2ccccc2)n1Cc1ccccc1,506,0% (inactive),-83.3% (inactive),170,0.046,1.63,-0.862,7.48% (inactive),-0.391 (inactive),-9.1e-05 (inactive),0.00591 (inactive),inactive,-5.83% (inactive)
CC(C)Nc1nc(NC(C)C)nc(N(C)n2cnnc2)n1,629,-8.8% (inactive),27.2% (inactive),188,0.189,-1.82,0.165,20.8% (inactive),-0.482 (inactive),-0.000155 (inactive),0.0051 (inactive),inactive,-5.15% (inactive)
Clc1ccc2[nH]c3c(NCCN4CCOCC4)ncnc3c2c1,504,-25% (inactive),-70% (inactive),154,-1.3,0.291,1.3,-2.47% (inactive),-0.503 (inactive),-3.9e-05 (inactive),0.00429 (inactive),inactive,2.54% (inactive)
N/C(CCN1CCCCC1)=N/O,582,-29.9% (inactive),25.5% (inactive),169,0.685,-0.291,-0.968,-4.27% (inactive),-0.418 (inactive),-9.2e-06 (inactive),0.00552 (inactive),inactive,12.2% (inactive)
COc1ccc(-c2cn3ccsc3n2)cc1,536,-3% (inactive),-235% (inactive),197,-1.31,-1.4,1.15,-8.95% (inactive),-0.478 (inactive),-0.000227 (inactive),0.00481 (inactive),inactive,-19.1% (inactive)
c1csc(-c2nn3c(C4CCCCC4)nnc3s2)c1,623,-8.5% (inactive),-52.2% (inactive),155,-1.83,-0.584,2.62,-15% (inactive),-0.426 (inactive),-0.00015 (inactive),0.00407 (inactive),inactive,13.7% (inactive)
CCOc1ccc(/C(O)=C2/C(=O)C(=O)N(CCN(CC)CC)C2c2ccco2)cc1 (stereo not given),494,-10.3% (inactive),-38.9% (inactive),136,0.106,0.969,-0.475,-15% (inactive),-0.521 (inactive),-4.6e-05 (inactive),0.00598 (inactive),inactive,-2.21% (inactive)
CC1(C)CC(=O)C2=C(C1)N(Cc1ccco1)C(=O)C2(NC(=O)c1cccnc1)C(F)(F)F (stereo not given),499,-8.6% (inactive),-131% (inactive),136,-1.48,-1.13,0.615,3.5% (inactive),-0.492 (inactive),-6.7e-05 (inactive),0.00643 (inactive),inactive,0.823% (inactive)
N#Cc1c(N)nc(SCc2ccccn2)c(C#N)c1-c1cccs1,526,-6.5% (inactive),-189% (inactive),176,0.739,1.34,-0.969,4.25% (inactive),-0.289 (inactive),1.5e-05 (inactive),0.00485 (inactive),inactive,1.02% (inactive)
C=CCOC(=O)C(C#N)c1nc2ccccc2nc1N1CCC(C(=O)OCC)CC1 (stereo not given),486,-17.7% (inactive),-58.1% (inactive),138,0.17,0.218,-0.151,-6.06% (inactive),-0.471 (inactive),-6.3e-05 (inactive),0.00188 (inactive),inactive,13.6% (inactive)
CC(=O)NC1(C(F)(F)F)C(=O)Nc2c1c(=O)n(C)c(=O)n2C (stereo not given),480,-4.5% (inactive),-139% (inactive),144,0.582,-0.0109,-0.0908,1.6e-07% (inactive),-0.529 (inactive),-4.1e-05 (inactive),0.00477 (inactive),inactive,2.3% (inactive)
O=c1c(C=NCCCn2ccnc2)c(-c2ccccc2)[nH]n1-c1nc2ccccc2s1,579,-6.5% (inactive),-108% (inactive),132,1.34,-0.223,0.991,25.8% (inactive),-0.47 (inactive),-1.6e-05 (inactive),0.00444 (inactive),inactive,1.09% (inactive)
Cc1cc(=O)[nH]c(SCC(=O)c2ccccc2)c1C#N,391,-0.9% (inactive),1.9% (inactive),168,2.74,-1.01,-0.58,13.4% (inactive),-0.41 (inactive),-0.000133 (inactive),0.00479 (inactive),inactive,-2.65% (inactive)
CCOC(=O)CCc1c(C)c(C#N)c2nc3ccccc3n2c1-n1ccnc1,559,-4.6% (inactive),-37.8% (inactive),140,1.11,-0.305,0.783,25.8% (inactive),-0.172 (inactive),-3.3e-07 (inactive),0.0062 (inactive),inactive,-3.19% (inactive)
CCCc1[nH]nc2c1C(c1c(C)nn(-c3ccccc3)c1Cl)C(C#N)=C(N)O2 (stereo not given),673,-3.2% (inactive),-234% (inactive),148,1.26,0.14,-0.117,12.7% (inactive),-0.399 (inactive),-1.9e-06 (inactive),0.00594 (inactive),inactive,-5.65% (inactive)
Cc1c(C(=O)O)c(=S)sn1CCOc1ccccc1,646,-1.9% (inactive),16.3% (inactive),159,0.114,1.14,0.102,14% (inactive),-0.256 (inactive),1.3e-05 (inactive),0.00412 (inactive),inactive,4.87% (inactive)
C=CCn1c(-c2ccccc2)n[nH]c1=S,492,-1.5% (inactive),71% (active),124,-1.14,2.62,-0.366,4.25% (inactive),-0.512 (inactive),-0.000177 (inactive),0.00512 (inactive),inactive,5.46% (inactive)
Cn1c(SCC(=O)NCc2ccccc2)nc2ccccc21,325,1.6% (inactive),-60.9% (inactive),79.7,0.441,2.21,-0.441,3.66% (inactive),-0.364 (inactive),-2.1e-05 (inactive),0.00569 (inactive),inactive; toxic,26.1% (inactive)
COc1ccccc1Cn1c2nc3ccccc3nc2c2c(=O)n(CC(C)C)cnc21,340,-7.7% (inactive),-28.2% (inactive),148,0.356,-0.852,-0.477,-8.59% (inactive),-0.425 (inactive),-0.000144 (inactive),0.00898 (inactive),inactive,6.68% (inactive)
CSc1nc(O)c(Cc2ccccc2)c(=O)[nH]1,543,5.9% (inactive),23.6% (inactive),105,-0.704,-0.524,-0.136,1.6e-07% (inactive),-0.403 (inactive),2.5e-05 (inactive),0.00553 (inactive),inactive,33.4% (inactive)
Cc1ccc2c(=O)c(CN(C)C3CCN(C)CC3)c(C)[nH]c2c1C,498,-21.3% (inactive),-40.5% (inactive),142,0.488,0.313,-0.364,1.12% (inactive),-0.491 (inactive),-4.5e-05 (inactive),0.00468 (inactive),inactive,1.23% (inactive)
CCOC(=O)c1[nH]c2cc3c(cc2c1NC(=O)CN1CCC2(CC1)OCCO2)OCO3,466,-3.8% (inactive),7.6% (inactive),111,0.45,1.98,-0.82,22.8% (inactive),-0.0748 (inactive),5.8e-07 (inactive),0.00639 (inactive),inactive,-16.4% (inactive)
O=C1C=C(O)CC(c2cccs2)C1 (stereo not given),590,1.5% (inactive),-11.9% (inactive),126,-0.072,-0.344,-0.148,-1.12% (inactive),-0.536 (inactive),-5.7e-05 (inactive),0.00523 (inactive),inactive,-9.61% (inactive)
Cc1cc(=O)oc(C)c1C(=O)N1CCN(C)CC1,367,-10.4% (inactive),-117% (inactive),167,-1.15,0.212,0.815,-8.59% (inactive),-0.463 (inactive),-0.000105 (inactive),0.00444 (inactive),inactive,5.44% (inactive)
